The values below come from ChEMBL document CHEMBL1275461, “Early bactericidal activity and pharmacokinetics of the diarylquinoline TMC207 in treatment of pulmonary tuberculosis” (Antimicrob Agents Chemother, 2008).

For data set [1], the system named is Mycobacterium tuberculosis. The data set can be described thus: Bactericidal activity against Mycobacterium tuberculosis in pulmonary tuberculosis patient assessed as reduction in sputum bacterial count at 600 mg/kg, po once daily measured after 4 days. Type of data set: functional. The procedure, abridged: (§1)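 Hospitalized treatment-naïve smear-positive patients took oral doses once daily, observed, after breakfast. Sputum was pooled over 16 h overnight at baseline, after each of the 7 dosing days, and on the night after the first standard-therapy dose. Sputum was stirred, digested with dithiothreitol for 20 min at room temperature, and diluted 10-fold. Dilutions were plated in quadruplicate on selective 7H11 agar and counted after 3-4 weeks at 37°C at 20-200 colonies. The read-out was change in log10 CFU/ml from baseline, with a count of 0 set to log 0.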

Data set [2] deals with Mycobacterium tuberculosis. The data set can be described thus: Bactericidal activity against Mycobacterium tuberculosis in pulmonary tuberculosis patient assessed as reduction in sputum bacterial count at 600 mg/kg, po once daily measured after 3 days. The class given is functional. The procedure, abridged:
as §1

The next data set relates to Homo sapiens. Kind of data set: Cardiotoxicity in pulmonary tuberculosis patient assessed as increase in QT interval at 600 mg/kg, po once daily for 7 days. The settings on record: in vivo, 168 h. Type of data set: toxicity, organism-based. On the set-up: dose 600 mg/kg, route oral.
Data set [3] relates to Mycobacterium tuberculosis. Kind of data set: Bactericidal activity against Mycobacterium tuberculosis in pulmonary tuberculosis patient assessed as reduction in sputum bacterial count at 600 mg/kg, po once daily measured on day 8 after starting standard TB therapy. Type of data set: functional. Put shortly: as §1
Data set [4] has as its system Mycobacterium tuberculosis. The data set can be described thus: Bactericidal activity against Mycobacterium tuberculosis in pulmonary tuberculosis patient assessed as reduction in sputum bacterial count at 600 mg/kg, po once daily measured after 6 days. Type of data set: functional. The procedure, abridged:
as §1

For data set [5], the system named is Mycobacterium tuberculosis. Kind of data set: Bactericidal activity against Mycobacterium tuberculosis in pulmonary tuberculosis patient assessed as reduction in sputum bacterial count at 600 […], po once daily measured after 1 day. The class given is functional. The procedure, abridged:
as §1

Data set [6] concerns Mycobacterium tuberculosis. Kind of data set: Bactericidal activity against Mycobacterium tuberculosis in pulmonary tuberculosis patient assessed as reduction in sputum bacterial count at 600 mg/kg, po once daily measured after 2 days. Type of data set: functional. Put shortly: as §1
The subject of data set [7] is Mycobacterium tuberculosis. The data set can be described thus: Bactericidal activity against Mycobacterium tuberculosis in pulmonary tuberculosis patient assessed as reduction in sputum bacterial count at 600 mg/kg, po once daily measured after 7 days. The class given is functional. The procedure, abridged:
as §1

Take `CO[C@H]1/C=C/O[C@@]2(C)Oc3c(C)c(O)c4c(O)c(c(/C=N/N5CCN(C)CC5)c(O)c4c3C2=O)NC(=O)/C(C)=C\C=C\[C@H](C)[C@H](O)[C@@H](C)[C@@H](O)[C@@H](C)[C@H](OC(C)=O)[C@@H]1C` [RIFAMPIN]: the log10CFU/ml in data set [1] is reported as -1.17; in data set [2], -0.89; in data set [3], -1.82; in data set [4], -1.55; in data set [5] it was -0.28; in data set [6], -0.88. Moreover, the log10CFU/ml in data set [7] is reported as -1.7. In addition, in the data set on Homo sapiens, the Time is reported as 13 ms.
